Measured values reported in ChEMBL document CHEMBL1671828 (ACS Med Chem Lett, 2011).
Calls of active or inactive are those of the source. The calls are words filed in the database; no cut-off is given here.

Experiments:
[1] = biological target: Sodium-dependent serotonin transporter (Rattus norvegicus) (UniProt P31652); assay: Displacement of [3H]citalopram from SERT in Sprague-Dawley rat brain membranes at 10 uM; format: cell membranes; details: Membrane
[2] = biological target: Transporter (Rattus norvegicus) (UniProt Q63380); assay: Displacement of [3H]nisoxetine from NET in Sprague-Dawley rat brain membranes at 10 uM; format: cell membranes; details: Membrane
[3] = biological target: Sodium-dependent dopamine transporter (Rattus norvegicus, UniProt P23977); format: cell membranes, Sprague-Dawley, Brain, Membrane
[4] = biological target: Sodium-dependent serotonin transporter (Rattus norvegicus, UniProt P31652); assay: Displacement of [3H]citalopram from SERT in Sprague-Dawley rat brain membranes; format: cell membranes, Membrane
[5] = biological target: Transporter (Rattus norvegicus, UniProt Q63380); assay: Displacement of [3H]nisoxetine from NET in Sprague-Dawley rat brain membranes; format: cell membranes, Membrane
[6] = system: Mus musculus; assay: Increase in horizontal locomotor activity in mouse measured after 30 mins post 4 hrs drug administration; format: functional, organism-based
Method in brief: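 Mice; horizontal locomotor activity counts per min recorded over the first 30 min of each of the 4 h after drug injection. Several doses (mg/kg) were tested to give dose-effect curves. Each point is the average of six mice.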

[7] = biological target: Sodium-dependent dopamine transporter (Rattus norvegicus) (UniProt P23977); assay: Inhibition of [3H]dopamine uptake at DAT in Sprague-Dawley rat brain membranes at 10 uM; format: cell membranes; details: Membrane
Chain of Sodium-dependent dopamine transporter (Rattus norvegicus) (P23977 whole entry): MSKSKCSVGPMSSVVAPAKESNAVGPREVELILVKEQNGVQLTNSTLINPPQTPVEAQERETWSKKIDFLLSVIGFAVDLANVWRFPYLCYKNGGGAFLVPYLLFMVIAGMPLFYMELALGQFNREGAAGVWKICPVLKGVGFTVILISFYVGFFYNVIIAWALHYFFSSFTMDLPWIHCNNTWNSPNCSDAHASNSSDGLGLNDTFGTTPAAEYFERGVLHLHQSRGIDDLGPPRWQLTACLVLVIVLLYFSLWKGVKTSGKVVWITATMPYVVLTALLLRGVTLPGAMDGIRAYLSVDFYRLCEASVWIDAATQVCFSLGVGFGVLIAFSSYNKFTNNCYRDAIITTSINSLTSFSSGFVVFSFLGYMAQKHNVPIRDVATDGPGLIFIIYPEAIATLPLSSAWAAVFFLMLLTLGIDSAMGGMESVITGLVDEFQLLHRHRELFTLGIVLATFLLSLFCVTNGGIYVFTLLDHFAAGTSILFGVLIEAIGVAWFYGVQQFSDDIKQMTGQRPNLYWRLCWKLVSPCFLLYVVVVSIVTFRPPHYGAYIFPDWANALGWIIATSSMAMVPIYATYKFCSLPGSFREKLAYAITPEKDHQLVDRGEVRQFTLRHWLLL

Chain of Transporter (Q63380 whole entry): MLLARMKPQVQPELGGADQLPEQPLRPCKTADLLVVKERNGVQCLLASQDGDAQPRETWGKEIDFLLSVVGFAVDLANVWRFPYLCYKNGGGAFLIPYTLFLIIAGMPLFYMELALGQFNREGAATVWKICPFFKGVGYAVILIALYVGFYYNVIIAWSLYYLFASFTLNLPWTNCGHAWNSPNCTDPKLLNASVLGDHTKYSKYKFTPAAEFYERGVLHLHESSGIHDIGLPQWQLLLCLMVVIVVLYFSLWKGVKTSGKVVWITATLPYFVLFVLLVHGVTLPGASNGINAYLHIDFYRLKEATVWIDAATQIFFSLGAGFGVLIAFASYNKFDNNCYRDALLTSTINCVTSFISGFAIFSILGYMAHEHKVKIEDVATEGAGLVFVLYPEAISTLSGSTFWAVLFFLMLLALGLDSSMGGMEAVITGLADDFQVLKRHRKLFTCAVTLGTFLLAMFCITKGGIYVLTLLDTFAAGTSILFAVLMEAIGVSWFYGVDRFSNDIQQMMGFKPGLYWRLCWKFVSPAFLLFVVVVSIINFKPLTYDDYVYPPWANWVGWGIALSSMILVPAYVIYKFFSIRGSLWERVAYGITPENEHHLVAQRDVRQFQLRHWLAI
Chain of Transporter (Rattus norvegicus) (Q63380 as listed by the source): as the sequence (Q63380 whole entry) above
Chain of Sodium-dependent dopamine transporter (P23977 whole entry): as the sequence (P23977 whole entry) above
Chain of Sodium-dependent serotonin transporter (P31652 whole entry): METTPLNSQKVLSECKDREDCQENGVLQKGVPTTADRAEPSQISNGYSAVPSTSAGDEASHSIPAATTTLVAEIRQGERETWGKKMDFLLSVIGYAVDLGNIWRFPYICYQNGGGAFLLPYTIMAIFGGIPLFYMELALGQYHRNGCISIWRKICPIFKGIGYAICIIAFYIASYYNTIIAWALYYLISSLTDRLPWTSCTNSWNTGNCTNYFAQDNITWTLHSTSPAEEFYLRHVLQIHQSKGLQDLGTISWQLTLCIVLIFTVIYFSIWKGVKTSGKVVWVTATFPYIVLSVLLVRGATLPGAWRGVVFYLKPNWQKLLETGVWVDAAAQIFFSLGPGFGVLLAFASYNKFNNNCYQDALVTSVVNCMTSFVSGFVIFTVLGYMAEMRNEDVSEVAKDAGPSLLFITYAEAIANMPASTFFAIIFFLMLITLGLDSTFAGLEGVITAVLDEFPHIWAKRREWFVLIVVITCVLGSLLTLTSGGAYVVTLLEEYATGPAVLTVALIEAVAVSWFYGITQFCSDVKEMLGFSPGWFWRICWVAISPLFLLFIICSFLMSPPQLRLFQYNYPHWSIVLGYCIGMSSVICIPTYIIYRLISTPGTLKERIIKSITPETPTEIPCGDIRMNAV
Chain of Sodium-dependent serotonin transporter (Rattus norvegicus) (P31652 whole entry): as above

Structure (SMILES)	inhibition [1]	inhibition [2]	Ki [3] [µM]	Ki [4] [µM]	Ki [5] [µM]	Activity [6]	inhibition [7]
NC(=O)CSC(c1ccc(F)cc1)c1ccc(F)cc1	inactive	inactive	1.57				
NC(=O)CSC(c1ccc(Cl)cc1)c1ccc(Cl)cc1			2.23	12.7			
NC(=O)CSC(c1ccc(Br)cc1)c1ccc(Br)cc1			1.93	2.2	77.7		
CN(C)C(=O)CSC(c1ccccc1)c1ccccc1	inactive	inactive	16.5				
CN(C)C(=O)CSC(c1ccc(F)cc1)c1ccc(F)cc1		inactive	9.51	25.9			
CN(C)C(=O)CSC(c1ccc(Cl)cc1)c1ccc(Cl)cc1			4.51	5.98	42.5		
CN(C)C(=O)CSC(c1ccc(Br)cc1)c1ccc(Br)cc1			2.45	3.21	19.2		
NC(=O)C[S@+]([O-])C(c1ccccc1)c1ccccc1	inactive	inactive				Dose-dependent effect	
NC(=O)C[S@@+]([O-])C(c1ccccc1)c1ccccc1	inactive	inactive				Dose-dependent effect	
NC(=O)C[S+]([O-])C(c1ccc(F)cc1)c1ccc(F)cc1 (racemic)	inactive	inactive	2.19				
NC(=O)C[S+]([O-])C(c1ccc(Cl)cc1)c1ccc(Cl)cc1 (racemic)		inactive		39		Dose-dependent effect	
NC(=O)C[S+]([O-])C(c1ccc(Br)cc1)c1ccc(Br)cc1 (racemic)		inactive	0.6	10.6			
CN(C)C(=O)C[S+]([O-])C(c1ccc(F)cc1)c1ccc(F)cc1 (racemic)		inactive		16.2			inactive
CN(C)C(=O)C[S+]([O-])C(c1ccc(Cl)cc1)c1ccc(Cl)cc1 (racemic)		inactive	34.6	22.3			
CN(C)C(=O)C[S+]([O-])C(c1ccc(Br)cc1)c1ccc(Br)cc1 (racemic)		inactive	21.3	14.2			
CNC(=O)C[S+]([O-])C(c1ccc(Cl)cc1)c1ccc(Cl)cc1 (racemic)	inactive	inactive	2.44				
CNC(=O)C[S+]([O-])C(c1ccc(Br)cc1)c1ccc(Br)cc1 (racemic)		inactive	1.65	33.2			
O=C(C[S+]([O-])C(c1ccccc1)c1ccccc1)NCCCc1ccccc1 (racemic)	inactive	inactive	2.66				
CN(C)CC[S+]([O-])C(c1ccccc1)c1ccccc1 (racemic)		inactive		45.8			inactive
CN(C)CC[S+]([O-])C(c1ccc(Cl)cc1)c1ccc(Cl)cc1 (racemic)			2.89	0.406	36.2		
CN(C)C(=O)C[S+]([O-])C(c1ccccc1)c1ccccc1 (racemic)	inactive	inactive					inactive
NC(=O)C[S+]([O-])C(c1ccccc1)c1ccccc1 (racemic)	inactive	inactive				Dose-dependent effect	
[O-][S+](CCN1CCOCC1)C(c1ccccc1)c1ccccc1 (racemic)	inactive	inactive					inactive
